Results collected from several papers.
Protocols differ between the studies behind these lines.
Target: Dual specificity tyrosine-phosphorylation-regulated kinase 1B (DYRK1B, Homo sapiens, UniProt Q9Y463)

| SMILES | assay | setting | endpoint | value |
| --- | --- | --- | --- | --- |
| CC/C(=N\NC(=O)NCc1cccc(O)c1)c1ccc(O)c(C)c1O | enzyme activity, inhibitor | 0.1 µM | inhibition | -5.1% |
| COc1cc2ncnc(Nc3ccc(Oc4ccccc4)cc3C)c2cc1OC | enzyme activity, inhibitor | 1 µM | inhibition | 0% |
| CCCS(=O)(=O)Nc1ccc(F)c(C(=O)c2c[nH]c3ncc(-c4ccc(Cl)cc4)cc23)c1F | enzyme activity, inhibitor | 1 µM | inhibition | < 20% |
| Cc1c(C(=O)O)cc(-c2ccc(C3CCNCC3)cc2)c2ccc(-c3ccc(C(F)(F)F)cc3)cc12 | cell-free assay, competition with immobilised ligand | 1 µM | remaining binding | 74% |
| O=C(O)c1ccc2c(c1)nc(Nc1ccccc1)c1ncncc12 | enzyme activity, inhibitor, radiometric | 1 µM | remaining activity | 62% |
| O=C1NC(c2ccccn2)Sc2ccccc21 (stereo not drawn) | cell-free assay, competition with immobilised ligand | 1 µM | remaining binding | 100% |
| O=C(O)c1ccc2c(c1)nc(NCCc1cccc(F)c1)c1ncncc12 | enzyme activity, inhibitor, radiometric | 1 µM | remaining activity | 117% |
| Cc1sc(C(=O)NC2COC2)cc1-n1cc(NC(=O)Nc2c(F)cccc2Cl)cn1 | enzyme activity, inhibitor | 10 µM | remaining activity | 105% |
| O=C(N1CCS(=O)(=O)CC1)N1C[C@H](c2ccc(OC(F)(F)F)cc2)C[C@H](c2nc(C3CC3)no2)C1 | cell-free assay, competition with immobilised ligand | 1 µM | remaining binding | 93% |
| Cn1cncc1C1=CN(c2ncnc3[nH]cnc23)CCS1 | enzyme activity, inhibitor, radiometric | 50 nM | inhibition | 22.7% |
| CCC(=N\O)/C(C)=C/c1ccc(F)cc1 | cell-free assay, competition with immobilised ligand | 1 µM | remaining binding | 57% |
| O=C(O)c1ccc2c(c1)nc(NCc1ccccc1)c1ccncc12 | enzyme activity, inhibitor, radiometric | 1 µM | remaining activity | 112% |
| Cc1ccc(NC(=O)c2ccc(C)c(C(F)(F)F)c2)cc1C#Cc1nn(C2CCC(O)CC2)c2ncnc(N)c12 (stereo not drawn) | cell-free assay | 10 µM | remaining signal | 92% |
| O=C(O)c1ccc2c(c1)nc(Nc1ccc3ccccc3c1)c1ncncc12 | enzyme activity, inhibitor, radiometric | 1 µM | remaining activity | 41% |
| O=C(CSc1nc2nccnc2c(=O)n1CCc1ccccc1)Nc1nccs1 | enzyme activity, inhibitor | 10 µM | inhibition | -3% |
